Experimental data as given in ChEMBL document CHEMBL1154141, “Meroditerpenoids and derivatives from the brown alga Cystoseira baccata and their antifouling properties” (J Nat Prod, 2008).
Converted amounts (≈) assume the structure as drawn. The source made the active and inactive calls. The calls are words filed in the database; no cut-off is given here.

Tests used:
[1] = system: Chrysotila roscoffensis; experiment: Antimicrobial activity against Pleurochrysis roscoffensis AC 238 after 48 hrs; format: functional, organism-based
Summary of the method: (§1)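 Microalgal cultures (0.4 μg/mL chlorophyll A) in F/2 medium were incubated with compound for 48 h at 18 °C under a 15:9 light:dark cycle with cool-white fluorescent light at 54 μmol photons/m²·s. Relative optical density at 600 nm gave the MIC versus a seawater control.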

[2] = system: Escherichia coli; experiment: Antibacterial activity against Escherichia coli ATCC 35049 after 48 hrs by microtiter broth dilution method; format: functional; settings: ATCC 35049, 48 h
Summary of the method: (§2)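 Terrestrial bacterial strains at 2×10^8 cells/mL were incubated with compound for 48 h at 25 °C in trypsic soy broth. MIC was read by microtiter broth dilution against a culture-medium control.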

[3] = system: Bacillus subtilis; experiment: Antibacterial activity against Bacillus subtilis ATCC 55572 after 48 hrs by microtiter broth dilution method; format: functional; settings: ATCC 55572, 48 h; summary of the method: as §2
[4] = Toxicity against Echinus esculentus larvae after 48 hrs
Summary of the method: (§3)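 Larvae incubated with compounds at 0.5, 1, 2.5, 5, 10, 25, 50 and 100 μg/mL, 10–15 larvae per well in 2 mL solution. Viable larvae counted after 48 h exposure. LC50 is the concentration giving 50% mortality relative to control, derived by curve fitting. Six replicates per test and control, with two batches of organisms.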

[5] = system: Polaribacter irgensii; experiment: Antibacterial activity against Polaribacter irgensii ATCC 700398 after 48 hrs by microtiter broth dilution method; format: functional; settings: ATCC 700398, 48 h
Summary of the method: (§4)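 Marine bacterial strains at 2×10^8 cells/mL were exposed to compound for 48 h at 25 °C in Mueller Hinton broth supplemented with NaCl (15 g/L). MIC was set by microtiter broth dilution against a culture-medium control.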

[6] = system: Exanthemachrysis gayraliae; experiment: Antimicrobial activity against Exanthemachrysis gayraliae AC 15 after 48 hrs; format: functional; summary of the method: as §1
[7] = system: Cylindrotheca closterium; experiment: Antimicrobial activity against Cylindrotheca closterium AC 170 after 48 hrs; format: functional, organism-based; summary of the method: as §1
[8] = system: Salmonella typhimurium; experiment: Antibacterial activity against Salmonella Typhimurium ATCC 35986 after 48 hrs by microtiter broth dilution method; format: functional, Salmonella enterica subsp. enterica serovar Typhimurium; settings: Salmonella enterica, ATCC 35986, 48 h; summary of the method: as §2
[9] = system: Pseudoalteromonas distincta; experiment: Antibacterial activity against Pseudoalteromonas elyakovii ATCC 700519 after 48 hrs by microtiter broth dilution method; format: functional; settings: ATCC 700519, 48 h; summary of the method: as §4
[10] = Toxicity against Crassostrea gigas larvae after 48 hrs; summary of the method: as §3
[11] = system: Vibrio aestuarianus; experiment: Antibacterial activity against Vibrio aestuarianus ATCC 35048 after 48 hrs by microtiter broth dilution method; format: functional; settings: ATCC 35048, 48 h; summary of the method: as §4
[12] = system: Sargassum muticum; experiment: Antimicrobial activity against Sargassum muticum after 48 hrs; format: functional, organism-based
Summary of the method: (§5)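 Spores (3000 spores/mL) in F/2 medium were exposed to compound for 48 h at 18 °C under a 15:9 light:dark cycle with cool-white fluorescent light at 54 μmol photons/m²·s. Germination and attachment rates were then scored.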

[13] = system: Ulva intestinalis; experiment: Antimicrobial activity against Ulva intestinalis after 48 hrs; format: functional, organism-based; summary of the method: as §5
[14] = Inhibition of Mytilus edulis phenoloxidase after 2 hrs
Summary of the method: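 Purified mussel phenoloxidase was preincubated with compound for 2 h. Activity was then followed as the rise in absorbance at 475 nm with L-Dopa (10 mM) as substrate, and percent inhibition was calculated against the control.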

| Compound | Activity [1] | MIC [2] [µg/mL] | MIC [3] [µg/mL] | LC50 at 48 h [4] [µg/mL] | MIC [5] [µg/mL] | Activity [6] | Activity [7] | MIC [8] [µg/mL] | MIC [9] [µg/mL] | LC50 at 48 h [10] [µg/mL] | MIC [11] [µg/mL] | IC50 [12] [µg/mL] | IC50 [13] [µg/mL] | MIC ([6]; AC 15, 48 h) [µg/mL] | IC50 [14] [µg/mL] |
| --- | --- | --- | --- | --- | --- | --- | --- | --- | --- | --- | --- | --- | --- | --- | --- |
| COc1cc(C)c2c(c1)C=C[C@@](C)(CC1=C(CC(C)(C)O)C(=O)[C@@]3(C)CCC[C@]3(C)C1)O2 | inactive | > 100 | > 100 | > 100 | > 100 | inactive | inactive | > 100 | > 100 | > 100 | > 100 |  |  |  |  |
| CC1=C(CC(C)(C)O)C(=O)[C@@]2(C)CCC[C@]2(C)C1 | inactive | > 100 | > 100 | > 100 | > 100 |  | inactive | > 100 | > 100 | > 100 | > 100 | 1 (≈ 3.99 µM) | 1 (≈ 3.99 µM) | 1 (≈ 3.99 µM) | 1 (≈ 3.99 µM) |
| COc1cc(C)c(O)c(C/C=C(\C)C[C@]2(O)C[C@@]3(C)CCC[C@]3(C)C(=O)[C@@H]2CC(C)(C)O)c1 | inactive | > 100 | > 100 | > 100 | > 100 | inactive | inactive | > 100 | > 100 | > 100 | > 100 |  |  |  |  |
| CC(=O)/C=C1\C[C@@]2(C)CCC[C@]2(C)C2=C1CC(C)(C)O2 | inactive | > 100 | > 100 | > 100 | > 100 | inactive | inactive | > 100 | > 100 | > 100 | > 100 | > 100 | 2.5 (≈ 9.11 µM) |  | 2.5 (≈ 9.11 µM) |
| COc1cc(C)c2c(c1)C=C[C@](C)(CC1=C(CC(C)(C)O)C(=O)[C@@]3(C)CCC[C@]3(C)C1)O2 | inactive | > 100 | > 100 | > 100 | > 100 | inactive | inactive | > 100 | > 100 | > 100 | > 100 | 2.5 (≈ 5.7 µM) | > 100 |  | 1 (≈ 2.28 µM) |
| COc1cc(C)c(O)c(C/C=C(\C)CC2=C(CC(C)(C)O)C(=O)[C@@]3(C)CCC[C@]3(C)C2)c1 | inactive | > 100 | > 100 | > 100 | > 100 | inactive | inactive | > 100 | > 100 | > 100 | > 100 |  |  |  |  |
